Laboratory results published in ChEMBL document CHEMBL4725336, “Anti-cancer potential of (1,2-dihydronaphtho[2,1-b]furan-2-yl)methanone derivatives” (Bioorg Med Chem Lett, 2020).

Assays:
MDA-MB-468 = assay: Antiproliferative activity against human MDA-MB-468 cells assessed as inhibition of cell proliferation by MTT assay; assay type: functional; conditions: read-out: LD50 (the source's name)
Method in brief: (§1)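 MTT proliferation assay; cells exposed to compounds across 0-50 μM; LD50 derived from dose-dependent survival. Triple-negative MDA-MB-468, MDA-MB-231 and 4T1, ER+/PR+ MCF-7, and non-cancerous lung fibroblast WI-38 tested.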

MCF7 = assay: Antiproliferative activity against human MCF7 cells assessed as inhibition of cell proliferation by MTT assay; assay type: functional; conditions: read-out: LD50 (the source's name); method in brief: as §1
[1] = Cytotoxicity against human WI-38 cells assessed as inhibition of cell proliferation by MTT assay; assay type: cell-based; conditions: read-out: LD50 (the source's name); method in brief: as §1
[2] = Selectivity index, ratio of LD50 for human WI-38 cells to LD50 for human MDA-MB-468 cells assessed as inhibition of cell proliferation by MTT assay; assay type: toxicity; conditions: WI-38 cells and MDA-MB-468 cells, read-out: Selectivity Index
Method in brief: (§2)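 MTT proliferation assay on cells treated with 0–50 μM. LD50 was derived for each cell line, and the selectivity index was calculated as WI-38 LD50 divided by cancer-cell LD50.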

[3] = Selectivity index, ratio of LD50 for human WI-38 cells to LD50 for human MCF7 cells assessed as inhibition of cell proliferation by MTT assay; assay type: toxicity; conditions: WI-38 cells and MCF7 cells, read-out: Selectivity Index; method in brief: as §2
4T1 = assay: Antiproliferative activity against mouse 4T1 cells assessed as inhibition of cell proliferation by MTT assay; assay type: functional; conditions: read-out: LD50 (the source's name); method in brief: as §1
[4] = Selectivity index, ratio of LD50 for human WI-38 cells to LD50 for mouse 4T1 cells assessed as inhibition of cell proliferation by MTT assay
Method in brief: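 Selectivity index computed as MTT-derived LD50 in non-cancerous WI-38 lung fibroblasts divided by LD50 in the cancer line (cells exposed to 0-50 μM).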

MDA-MB-231 = assay: Antiproliferative activity against human MDA-MB-231 cells assessed as inhibition of cell proliferation by MTT assay; assay type: functional; conditions: read-out: LD50 (the source's name); method in brief: as §1
[5] = Selectivity index, ratio of LD50 for human WI-38 cells to LD50 for human MDA-MB-231 cells assessed as inhibition of cell proliferation by MTT assay; assay type: toxicity; conditions: WI-38 cells and MDA-MB-231 cells, read-out: Selectivity Index

| SMILES | CC50 (MDA-MB-468) | CC50 (MCF7) | CC50 [1] | selectivity ratio [2] | selectivity ratio [3] | CC50 (4T1) | Selectivity Index [4] | CC50 (MDA-MB-231) | selectivity ratio [5] |
| --- | --- | --- | --- | --- | --- | --- | --- | --- | --- |
| O=C(c1ccccc1)[C@H]1Oc2ccc3ccccc3c2[C@@H]1c1ccc(O)cc1 | 81 µM | 77 µM | 115 µM | 1.42 | 1.49 |  |  |  |  |
| O=C(c1ccc(Br)cc1)[C@@H]1Cc2c(ccc3ccccc23)O1 | 18 µM | 21 µM | 56 µM | 3.11 | 2.66 | 25 µM | 2.24 | 23 µM | 2.43 |
| C[C@H]1c2c(ccc3ccccc23)O[C@@H]1C(=O)c1ccccc1 | 34 µM | 38 µM | 64 µM | 1.88 | 1.68 |  |  |  |  |
| O=C(c1ccccc1)[C@H]1Oc2ccc3ccccc3c2[C@@H]1c1ccc(Br)cc1 | 63 µM | 56 µM | 77 µM | 1.22 | 1.37 |  |  |  |  |
| O=C(c1ccccc1)[C@H]1Oc2ccc3ccccc3c2[C@@H]1c1ccc(Cl)cc1 | 87 µM | 91 µM | 96 µM | 1.1 | 1.05 |  |  |  |  |
| COc1cc([C@@H]2c3cc4c(cc3[C@@H](O[C@@H]3O[C@@H]5CO[C@@H](C)O[C@H]5[C@H](O)[C@H]3O)[C@H]3COC(=O)[C@H]23)OCO4)cc(OC)c1O [ETOPOSIDE] | 27.9 µM | 45.3 µM | 29.6 µM | 1.06 | 0.65 |  |  |  |  |
| O=C(c1ccc(F)cc1)[C@@H]1Cc2c(ccc3ccccc23)O1 | 27 µM | 29 µM | 54 µM | 2 | 1.86 |  |  |  |  |
| N#Cc1ccc([C@H]2c3c(ccc4ccccc34)O[C@@H]2C(=O)c2ccccc2)cc1 | 53 µM | 51 µM | 72 µM | 1.35 | 1.41 |  |  |  |  |
| O=C(c1ccccc1)[C@H]1Oc2ccc3ccccc3c2[C@@H]1C1CCCCC1 | 46 µM | 42 µM | 74 µM | 1.6 | 1.76 |  |  |  |  |
| COc1cc([C@H]2c3c(ccc4ccccc34)O[C@@H]2C(=O)c2ccccc2)cc(OC)c1OC | 88 µM | 86 µM | 128 µM | 1.45 | 1.49 |  |  |  |  |
| Cc1ccc([C@H]2c3c(ccc4ccccc34)O[C@@H]2C(=O)c2ccccc2)cc1 | 63 µM | 71 µM | 72 µM | 1.14 | 1.01 |  |  |  |  |
| O=C(c1ccccc1)[C@H]1Oc2ccc3ccccc3c2[C@@H]1c1ccccc1 | 72 µM | 68 µM | 89 µM | 1.24 | 1.3 |  |  |  |  |
| O=C(c1ccccc1)[C@@H]1Cc2c(ccc3cc(Br)ccc23)O1 | 32 µM | 54 µM | 73 µM | 2.28 | 1.35 |  |  |  |  |
| O=C(c1ccccc1)[C@H]1Oc2ccc3ccccc3c2[C@@H]1c1ccc2ccccc2c1 | 23 µM | 28 µM | 59 µM | 2.56 | 2.1 |  |  |  |  |
| N#Cc1ccc(C(=O)[C@H]2Oc3ccc4ccccc4c3[C@@H]2c2ccc3ccccc3c2)cc1 | 54 µM | 57 µM | 88 µM | 1.63 | 1.54 |  |  |  |  |
| CCC[C@H]1c2c(ccc3ccccc23)O[C@@H]1C(=O)c1ccccc1 | 69 µM | 74 µM | 79 µM | 1.14 | 1.07 |  |  |  |  |
| O=C(c1ccco1)[C@@H]1Cc2c(ccc3ccccc23)O1 | 34 µM | 37 µM | 51 µM | 1.5 | 1.38 |  |  |  |  |
| CC(=O)[C@@H]1Cc2c(ccc3ccccc23)O1 | 22 µM | 26 µM | 47 µM | 2.13 | 1.8 |  |  |  |  |
| O=C(c1ccco1)[C@H]1Oc2ccc3cc(Br)ccc3c2[C@@H]1c1ccccc1 | 68 µM | 72 µM | 92 µM | 1.35 | 1.28 |  |  |  |  |
| COc1ccc([C@H]2c3c(ccc4ccccc34)O[C@@H]2C(=O)c2ccccc2)cc1 | 118 µM | 84 µM | 83 µM | 0.7 | 0.98 |  |  |  |  |
| O=C(c1ccccc1)[C@H]1Oc2ccc3cc(Br)ccc3c2[C@@H]1c1ccccc1 | 18 µM | 19 µM | 52 µM | 2.89 | 2.74 | 24 µM | 2.16 | 22 µM | 2.36 |
